The list is not random: actives were taken first. Their share in the collection is about 5.8%.
IDH1 R132H inh = inhibitors of IDH1 R132H reductase, primary screen, biochemical, plate reader, single point; inhibition, % at 10 µM; AID 624101, 2012; Isocitrate dehydrogenase [NADP] cytoplasmic (Homo sapiens), O75874; 70,000 tested, 0.18% active; diaphorase/resazurin fluorescence, 60 min; in the data active = inhibition above about 34%; inconclusive = no clear call, values can overlap the other calls; inactive = below about 11%
Target sequence (O75874 whole entry R132H): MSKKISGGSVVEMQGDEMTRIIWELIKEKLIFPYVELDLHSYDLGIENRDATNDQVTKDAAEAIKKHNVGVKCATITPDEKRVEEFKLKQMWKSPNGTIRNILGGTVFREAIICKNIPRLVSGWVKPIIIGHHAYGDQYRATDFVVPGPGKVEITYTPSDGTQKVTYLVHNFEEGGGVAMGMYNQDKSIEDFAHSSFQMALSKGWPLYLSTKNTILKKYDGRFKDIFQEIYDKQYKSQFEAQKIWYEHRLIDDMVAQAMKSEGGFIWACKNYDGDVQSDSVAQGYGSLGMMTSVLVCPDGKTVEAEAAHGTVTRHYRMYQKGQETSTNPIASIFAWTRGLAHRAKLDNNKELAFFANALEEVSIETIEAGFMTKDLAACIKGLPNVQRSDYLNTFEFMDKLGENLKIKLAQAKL
Pf Dd2 inh = P. falciparum Dd2 growth inhibitors, primary screen, SYBR Green fluorescence, single dose replicates. 72 h; hits give low values. activity change, % at 10 µM. 94,000 tested, 2.3% active; in the data active = activity change below about -80%; inconclusive = no clear call, values can overlap the other calls
T cruzi growth-1 = T. cruzi intracellular proliferation inhibitors, primary screen, cell-based, beta-gal Tulahuen parasites, NIH3T3 host, luminescence | T. cruzi beta-gal in NIH3T3, GalScreen luminescence, 90 h | inhibition, % at 8.34 µM | 77,000 tested, 5.9% active;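 active = mean inhibition above about 93%, with at least 55% of replicates each passing it, limit read from the data, passing the limit was not always enough; inconclusive = only one of those two conditions holds; inactive = neither condition holds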
KDM4C inh = inhibitors of GASC-1 (KDM4C) histone demethylase, primary screen, biochemical, single concentration HTS | AID 720574, 2013 | 96,000 tested, 0.15% active | inhibition, % at 12.5 µM | GST-KDM4C 2-372, H3K9me3 peptide, LANCE TR-FRET;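 active = mean replicate inhibition above about 25%, with at least 55% of replicates also reaching it, limit read from the data, passing the limit was not always enough; inconclusive = only one of those two conditions met; inactive = neither condition met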
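System – N-terminal GST-fused human GASC-1 (KDM4C) fragment, residues 2-372 · Input – enzyme final amount 10 nM · Technique – LANCE TR-FRET, Eu antibody, ULight-streptavidin, EDTA, ex 340 nm, em 618/671 nm · Medium – HEPES buffer, pH 7.5, plus ascorbate · Incubation – enzyme reaction 30 min, then detection 60 min, both room temperature · Reagent – H3K9me3 peptide with Fe(II)/2OG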
T cruzi growth-2 = T. cruzi intracellular proliferation inhibitors, confirmation, cell-based, NIH3T3 host, beta-gal parasite, luminescence, cherry-pick. 5,600 tested, 72% active. AID 651739, 2012. shares compounds with T cruzi growth-1. inhibition, % at 8.35 µM. T. cruzi beta-gal in NIH3T3, GalScreen luminescence, 90 h;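 active = mean replicate inhibition above about 95% and at least 55% of replicates individually reaching it, limit read from the data; inconclusive = only one of the two criteria is met; inactive = neither criterion is met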
T cruzi growth-3 = inhibitors of intracellular T. cruzi replication, confirmation, NIH3T3 host cells, beta-gal parasites, cherry-pick, set 2 | shares compounds with T cruzi growth-1 | T. cruzi beta-gal in NIH3T3, GalScreen luminescence, 90 h | inhibition, % at 2.09 µM | 5,600 tested, 21% active | AID 651740, 2012;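 active = mean inhibition above about 95%, with at least 55% of replicates also reaching it, limit read from the data; inconclusive = meets just one of the two conditions; inactive = meets neither condition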
NIH3T3 tox = cytotoxicity in mouse NIH/3T3 fibroblasts, confirmation, cytotoxicity control for T. cruzi proliferation inhibitor project, cell-based, cherry-pick, single point; AID 651742, 2012; shares compounds with T cruzi growth-1; NIH/3T3 viability, CellTiter-Glo ATP luminescence, 90 h; 5,600 tested, 14% active; cytotoxicity (signal decrease), % at 8.35 µM;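 active = mean signal decrease across replicates above about 35% based on untreated-well scatter, with enough replicates individually passing, limit read from the data; inconclusive = no rule stated though some were filed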
NIH3T3 tox 2 = NIH/3T3 fibroblast cytotoxicity, confirmation, cytotoxicity control, cell-based, cherry-pick, single point, set 2 | shares compounds with T cruzi growth-1 | NIH/3T3 viability, CellTiter-Glo ATP luminescence, 90 h | inhibition, % at 24.9 µM | 5,600 tested, 56% active | AID 651744, 2012;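 active = mean loss of cell viability signal at or above a set limit, and enough replicates individually reaching it; inconclusive = meets only the mean limit or only the replicate share; inactive = meets neither condition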
Numbers stand for hits; . = inactive; ? = inconclusive; / = no result shown.

SMILES | IDH1 R132H inh | Pf Dd2 inh | T cruzi growth-1 | KDM4C inh | T cruzi growth-2 | T cruzi growth-3 | NIH3T3 tox | NIH3T3 tox 2
C[C@H]1CN([C@@H](C)CO)C(=O)c2cc(C#Cc3ccccc3F)cnc2O[C@@H]1CN(C)C(=O)c1ccc2c(c1)OCO2 | / | -82.3 | 124.8 | . | 110.3 | . | . | 36.7
CCCC(=O)Nc1ccc2c(c1)C(=O)N(C)C[C@H](OC)[C@H](C)CN[C@@H](C)CO2 | . | / | . | . | / | / | / | /
C[C@H](CO)N1C[C@H](C)[C@H](CN(C)C(=O)Nc2ccc(C(F)(F)F)cc2)OCCCC[C@H](C)Oc2ccc(NC(=O)Nc3ccc(C(F)(F)F)cc3)cc2C1=O | / | . | 126.4 | . | 102.1 | 117.4 | . | .
C[C@@H]1CN([C@H](C)CO)C(=O)c2c(c3ccccc3n2C)-c2ccccc2CO[C@@H]1CN(C)S(=O)(=O)c1ccccc1 | / | . | . | . | / | / | / | /
COc1ccc(CN(C)C[C@H]2Oc3ccc(NC(=O)Nc4ccc5c(c4)OCO5)cc3CC(=O)N([C@H](C)CO)C[C@H]2C)cc1 | . | . | 99 | . | 110 | . | . | .
CC(C)NC(=O)Nc1ccc2c(c1)C(=O)N([C@@H](C)CO)C[C@@H](C)[C@H](CN(C)Cc1ccc(C(=O)O)cc1)OCCCC[C@@H](C)O2 | . | . | . | . | / | / | / | /
C[C@H](CO)N1C[C@H](C)[C@@H](CN(C)S(=O)(=O)c2ccc(F)cc2)Oc2ncc(/C=C/c3ccccc3)cc2C1=O | / | . | 85.0 | . | 102.6 | . | . | .
C[C@@H]1CCCCO[C@@H](CN(C)Cc2ccc3c(c2)OCO3)[C@@H](C)CN([C@@H](C)CO)C(=O)c2cc(NC(=O)Nc3cccc4ccccc34)ccc2O1 | . | . | ? | . | 102 | 106 | . | .
CC(C)CC#Cc1ccc2c(c1)O[C@@H](CN(C)Cc1cccnc1)[C@@H](C)CN([C@H](C)CO)S2(=O)=O | . | / | . | . | / | / | / | /
CC(C)CC#Cc1ccc2c(c1)O[C@H](CN(C)Cc1cccnc1)[C@@H](C)CN([C@@H](C)CO)S2(=O)=O | . | / | 100 | . | . | 102 | . | 104
CC(C)NC(=O)N1[C@H](C#N)[C@H](c2ccc(C#CC3CCCC3)cc2)[C@H]1CO | / | . | 102 | . | 103 | 101 | . | .
CC(C)CC#Cc1ccc2c(c1)O[C@@H](CN(C)Cc1ccccn1)[C@@H](C)CN([C@H](C)CO)S2(=O)=O | . | . | 109 | . | 106 | . | . | 104
C[C@H]1CN([C@@H](C)CO)C(=O)Cc2cc(NC(=O)Cc3ccccc3)ccc2O[C@H]1CN(C)Cc1ccc(C(F)(F)F)cc1 | . | . | 105 | . | 108 | . | . | 104
O=C(C[C@H]1CC[C@H](NC(=O)c2ccccc2)[C@@H](CO)O1)NCc1ccc(Oc2ccccc2)cc1 | . | . | . | . | / | / | / | /
C[C@@H]1CCCCO[C@@H](CN(C)S(=O)(=O)c2cccs2)[C@@H](C)CN([C@@H](C)CO)C(=O)c2cc(NC(=O)Nc3ccc(F)cc3)ccc2O1 | . | . | . | . | / | / | / | /
CO[C@@H]1CN(C)C(=O)c2cc(NC(=O)c3ccno3)ccc2OC[C@H](C)NC[C@@H]1C | . | . | . | . | / | / | / | /
O=C(Cc1cccnc1)N1CC(=O)N2[C@H](CO)[C@H](c3ccc(C4=CCCCC4)cc3)[C@@H]2C1 | / | . | / | . | / | / | / | /
COC(=O)C[C@H]1CC[C@@H]2[C@@H](COc3ccc(NC(=O)NC(C)C)cc3C(=O)N2C)O1 | / | . | . | . | / | / | / | /
COc1cccc(CN2CCCCN3[C@H](CO)[C@@H](c4ccc(-c5cccnc5)cc4)[C@H]3C2)c1 | / | . | . | . | / | / | / | /

Screening data deposited in PubChem by Broad Institute.
